This assay deals with Delta-type opioid receptor (Homo sapiens, UniProt P41143). Put plainly: Displacement of [3H]naltrindole from human delta opioid receptor expressed in CHO cells. The essentials: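 CHO cells stably expressing a single human opioid receptor were grown in DMEM with 10% FBS and penicillin/streptomycin at 37 °C in 5% CO2. Their membranes were incubated with radioligand and 12 concentrations of test compound at 25 °C in 50 mM Tris-HCl, pH 7.5.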

Each structure is given as a SMILES string.

Chain of Delta-type opioid receptor (P41143 whole entry): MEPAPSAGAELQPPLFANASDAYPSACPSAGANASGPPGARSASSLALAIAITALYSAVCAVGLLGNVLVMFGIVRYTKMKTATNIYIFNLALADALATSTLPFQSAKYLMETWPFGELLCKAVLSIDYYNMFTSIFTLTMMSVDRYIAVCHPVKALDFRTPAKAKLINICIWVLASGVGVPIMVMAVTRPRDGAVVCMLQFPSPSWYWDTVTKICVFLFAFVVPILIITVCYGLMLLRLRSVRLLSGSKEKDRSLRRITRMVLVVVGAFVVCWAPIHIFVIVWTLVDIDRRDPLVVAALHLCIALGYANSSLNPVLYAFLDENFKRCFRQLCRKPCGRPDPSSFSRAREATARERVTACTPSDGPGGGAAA

In turn, `O=C(CCCCC(=O)NCc1cc2c(cc1O)[C@@]13CCCC[C@H]1[C@@H](C2)N(CC1CCC1)CC3)NCc1cc2c(cc1O)[C@@]13CCCC[C@H]1[C@@H](C2)N(CC1CCC1)CC3` [Hexanedioic Acid Bis(17-N-cyclobutylmethyl-3-hydroxymorphinan-2-methyl)amide] gave a Ki of 630 nM.

These data come from BindingDB's records for doi:10.1021/jm9013482 (Harvard Medical School, 2010).
